A word on the apparent Kd: it is a dissociation constant that holds for the conditions of the assay.

The subject of the series is MS2 coat protein. The experiment in a line: apparent Kd, MS2 coat protein; higher = weaker binding; RNA-MaP array; FMN 200 µM where present. An outline of the steps: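 Stalled E. coli RNA polymerase produced the designs on Illumina sequencing-chip clusters. SNAP-549-labelled MS2 coat protein was added from 0.7 or 1.5 nM, doubling to 3 µM, without and then with constant ligand, in 100 mM Tris-HCl pH 7.5, 80 mM KCl, 4 mM MgCl2, BSA, DTT, yeast tRNA and Tween-20. The apparent Kd is the median of filtered per-cluster fits of green signal normalised to red-channel RNA signal and control-cluster median Fmax.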

Setting [1] is: designed as: ON switch for flavin mononucleotide, no ligand.
Where [2] appears, read: ligand present: flavin mononucleotide, designed as: ON switch for flavin mononucleotide.
[3] abbreviates: designed as: OFF switch for flavin mononucleotide, no ligand.
Setting [4] is: ligand present: flavin mononucleotide, designed as: OFF switch for flavin mononucleotide.

Consider “GCAACGCCUGACAUGAGGAUCACCCAUGUUAGAUUGUUAUGUCAGGAUAUUGUCGCUAAAGGUGAUGAGAAGGGAUAUGUUGCU”, for which the “apparent Kd” value came to 1180 nM under setting [1] and 71 nM under setting [2].

As for “CCAUAAAAGAUCCAAAAUUACAACAUGAGGAUCACCCAUGUGCAGGAUAUCGUGCCAGUGAAGUACGAGAAGGGCAGACACUGC”, the “apparent Kd” value is, setting by setting: under setting [3], 450 nM; under setting [4], 487 nM.

For “GCCCAAUCCACUUCGGGCCCAGACAGAAGGGCACACGGUCUAAGUCACAUGAGGAUCACCCAUGUGCAGGAUAUGUCUCGACUC”, the “apparent Kd” value under setting [3] amounted to 9.88 nM and the “apparent Kd” value under setting [4] came to 50.3 nM.

With “ACCAUUUACUAGUUUUCUAUACAUGAGGAUCACCCAUGUUUUUAGGAUAUCAGCGUGAAACACGCUGAGAAGGAAGAACAAUCG”, the “apparent Kd” value by setting is: under setting [3], 19.1 nM; under setting [4], 24.6 nM.

In the case of “UCCAACCCUGUGAGGAUAUCGUCCAUUUUUUGUUCCGAGAAGGCACAUGAGGAUCACCCAUGUUUUUUAUUUUU”, the “apparent Kd” value is 28.1 nM under setting [3] and 93.7 nM under setting [4].

For the sequence “AAGAAGUGAGGAUAUAGUUGCACUAGCUAAUGCUAGUGCAACUAGAAGGCACAUGAGGAUCACCCAUGUAAAAG”, the “apparent Kd” value is, setting by setting: under setting [3], 29.1 nM; under setting [4], 41.9 nM.

With “GGAGCACGCACAGGAUAUCCGGCGGCGCUCGUCGGAGAAGGGUGACAUGAGGAUCACCCAUGUACGUGCAACCCAGUUUGAGAG”, the “apparent Kd” value worked out at 122 nM under setting [1] and 44.8 nM under setting [2].

For the sequence “UGAUUUCAUGUAGGAUAUGCUUGGCGAAGCUACGCAGAAGGACAUGAGGAUCACCCAUGUUUUAGCGUCUGAGUAUAGAUUCUA”, the “apparent Kd” value under setting [3] turned out to be 30.6 nM and the “apparent Kd” value under setting [4] was determined as 187 nM.

Regarding “AGAUGACAAAGUCAUCUCUGACGGACAUGAGGAUCACCCAUGUAGGAUAUGCUACUCAAAGAGUAGCAGAAGGACAUGUGUCUU”, the “apparent Kd” value runs as follows: under setting [3], 33.5 nM; under setting [4], 173 nM.

Turning to “GGUGCCAUGUAGAAGGCAGAUCUGAUUCAGAUCUGAGGAUAUACAUGAGGAUCACCCAUGUAAAGGCACCGCACGAGAGUGCAA”, the “apparent Kd” value turned out to be 6.51 nM under setting [3] and 8.81 nM under setting [4].

Regarding “UCGGCGCGAGGAUAUACGUUUGCUUUUUAGGAUCGUUGCGUACAUGAGGAUCACCCAUGUAGAAGGCGCGCCGC”, the “apparent Kd” value reads like this: under setting [3], 14.6 nM; under setting [4], 19.5 nM.

Consider “AAUAAACUCACAGGAUAUAGCAGAGGUCGCGUGUACUUACAGGCGACUAUGCUAGAAGGGUGACCACAUGAGGAUCACCCAUGU”, for which the “apparent Kd” value was 746 nM under setting [1] and 137 nM under setting [2].

On to “AGUCGGAGCAGAGGAUAUAUACAUGAGGAUCACCCAUGUGACUGACUACGCUGGAAACAGCAUGUAUAGAAGGCUGCUCCGACA”, for which the “apparent Kd” value by setting is: under setting [3], 448 nM; under setting [4], 882 nM.

In the case of “CCCUCACAUGAGGAUCACCCAUGUCAGGAUAUCUCACAUCAGCCUUAGGCCGAUGUCUAGAGAAGGGACGUAUC”, the “apparent Kd” value under setting [3] came to 22.7 nM and the “apparent Kd” value under setting [4] stood at 30.3 nM.

On to “UUUAAACAUGAGGAUCACCCAUGUCGUUCAAAUCAAGGAUAUCAAGCGUGUGAGCACACUUGAGAAGGUGAAGCUC”, for which the “apparent Kd” value under setting [1] was 31 nM and the “apparent Kd” value under setting [2] turned out to be 60.8 nM.

As to “CUGACGUCAGGAUAUCUGAUGUCUAACUUCGGUUAGACAUCAGAGAAGGGACAUGAGGAUCACCCAUGUCAGAG”, the “apparent Kd” value under setting [3] stood at 28.7 nM and the “apparent Kd” value under setting [4] was 23.1 nM.

Consider “CAACUGUGAGGAUAUGGUGAGUAGUGCCUGAGCGCUGCUCACCAGAAGGCACAUGAGGAUCACCCAUGUAUGAC”, for which the “apparent Kd” value is, setting by setting: under setting [3], 46 nM; under setting [4], 164 nM.

Take “CCUGCACAUGAGGAUCACCCAUGUUAGGAUAUAUUUGACCGUGGAAUUACCAUUGGAAGUAGAAGGAACAUGUA”: the “apparent Kd” value was determined as 16.1 nM under setting [3] and 18 nM under setting [4].

Consider “GGAUCGAAAGUGAGGAUAUGCUGGUCCUUGGAUCAGCAGAAGGCACAUGAGGAUCACCCAUGUGGUAACGGUCC”, for which the “apparent Kd” value is 33.8 nM under setting [3] and 172 nM under setting [4].

In the case of “GUAGCAUGAUUAGGAUAUUCAGCGAGUAGAUUGACAUGAGGAUCACCCAUGUGGCGAAAGCCGAGGGAGAAGGGAUGAUGCUAC”, the “apparent Kd” value under setting [1] is 34.9 nM and the “apparent Kd” value under setting [2] worked out at 25 nM.

For “CCUUUACAUGAGGAUCACCCAUGUCAGGAUAUCCUGUGGUGUUGUCUCGGGCGACACAUGAGCCAGGAGAAGGGACGAAGGGAA”, the “apparent Kd” value came out at 49 nM under setting [3] and 76.3 nM under setting [4].

For “ACAUGAGGAUCACCCAUGUUCACAUAGGAUAUUGAUUAUAUUGGUUUAAGAAUAGUAAUUGACCUCAAGAAGGAUGCCUGAUCU”, the “apparent Kd” value under setting [1] amounted to 15.3 nM and the “apparent Kd” value under setting [2] was 12.2 nM.

For the sequence “GUUAAGGUAGGAUAUACGAUAAUAUAGGGUAGAGAUAUAACACAUGAGGAUCACCCAUGUAGAAGGACCAAUUG”, the “apparent Kd” value under setting [3] amounted to 25.3 nM and the “apparent Kd” value under setting [4] came out at 75.2 nM.

Turning to “CAAAGUUGGUAAGGAUAUCCCACAUUAUUCUGACCCGUGCAAGCUACAUGAGGAUCACCCAUGUGGGAGAAGGUGCGGUAAAGA”, the “apparent Kd” value by setting is: under setting [3], 6.16 nM; under setting [4], 6.11 nM.

In the case of “AUAUUGUGAGGAUAUCCAAUAUAUGACAUGAGGAUCACCCAUGUUUCCACUCGUACCUCCGGAGAAGGCACUUAAA”, the “apparent Kd” value runs as follows: under setting [3], 20.5 nM; under setting [4], 23.2 nM.

As for “AAUAAUUAGUAAGGAUAUACUAGCGAUUAGCUUGUAGAAGGUACAGUCUUAUGUAUAACAAAUUAACAUGAGGAUCACCCAUGU”, the “apparent Kd” value is, setting by setting: under setting [1], 10.2 nM; under setting [2], 7.39 nM.

“ACAAAGUGAGGAUAUGCUAUCGUACAUUAUUGUUAUCGUUUGCAGAAGGCACAUGAGGAUCACCCAUGUAAGAA”: the “apparent Kd” value reads like this: under setting [3], 29.4 nM; under setting [4], 30.5 nM.

As to “GCAGGAUAAGUGAGGAUAUACCUCUGGAUACAGAGGUAGAAGGUACAUGAGGAUCACCCAUGUCUAUAACCUGC”, the “apparent Kd” value reads like this: under setting [3], 14.6 nM; under setting [4], 16.1 nM.

“UUAAAUCGAAACAUGAGGAUCACCCAUGUGUUGUAAUUAAUAUAGGAUAUGUAUAUACUUUUAUAAUAGAAGGAUGAUAAUACU”: the “apparent Kd” value was found to be 15.4 nM under setting [1] and 11.1 nM under setting [2].

Consider “UUUAUUUCGGCAGGAUAUACAUGUAUAUAUAUUUCUUUAUAUCUUAUUACAUGAGGAUCACCCAUGUAGAAGGGCCUUCUUAUC”, for which the “apparent Kd” value by setting is: under setting [3], 47.7 nM; under setting [4], 46 nM.

On to “GUCCUCCGUGCCCUUAACGCACAUGAGGAUCACCCAUGUAGGAGAAGGGCCCAACAAAUCAAAGGGCAGGAUAUCCAAAUCAUG”, for which the “apparent Kd” value runs as follows: under setting [3], 75.1 nM; under setting [4], 18.9 nM.

Regarding “GAUGUAUUCGUAGGAUAUCCGUCGCCACCGUGUGGAGAAGGACGAACAUGAGGAUCACCCAUGUAUCAUGGUGUGGACGCUUUC”, the “apparent Kd” value was found to be 287 nM under setting [3] and 315 nM under setting [4].

For “GUGAGUAGUCAGGAUAUGCUGUACAAAAGUACAGCAGAAGGGAUUACAUGAGGAUCACCCAUGUUAUCUUCAUG”, the “apparent Kd” value reads like this: under setting [3], 185 nM; under setting [4], 510 nM.

On to “GUGUGUUGCGGGCAGGAUAUGUAUUUGAGUACAUGAGGAUCACCCAUGUGCGCCUGUUUCAGGCGACAGAAGGGCCUAUCGCGAC”, for which the “apparent Kd” value is, setting by setting: under setting [1], 159 nM; under setting [2], 30.9 nM.

On to “GCCGAUUAAGUGAGGAUAUACCUAUGGAUACAUAGGUAGAAGGUACAUGAGGAUCACCCAUGUUCCUCAACGGC”, for which the “apparent Kd” value is, setting by setting: under setting [3], 10.4 nM; under setting [4], 12.7 nM.

For “AGAUCAACCACAGGAUAUGGCUAGCAUAGCUAGCCAGAAGGGUGGUCGUAUCCAUGUAAAUACAUGAGGAUCACCCAUGUAUCC”, the “apparent Kd” value runs as follows: under setting [1], 220 nM; under setting [2], 119 nM.

“CCUGUGUGAGGAUAUGGUGUUAAAAAAAAGGAAUAGCUCCUCCAGAAGGCACAUGAGGAUCACCCAUGUCGUGG”: the “apparent Kd” value runs as follows: under setting [3], 23.4 nM; under setting [4], 57.1 nM.

With “AGUGUCAUCGAGAAGGCCUCAACAUGAGGAUCACCCAUGUUGCAAAAUGGGAGGAUAUCGCGCAAAAAGCUACGUUUCGUAGCA”, the “apparent Kd” value under setting [1] stood at 43.1 nM and the “apparent Kd” value under setting [2] worked out at 6.96 nM.

For the sequence “ACAAAUGGAGGAUAUACAUGAGGAUCACCCAUGUUUAUCCUACAUAUGUGAUACUCAUGUAGAAGGCCAUUUGA”, the “apparent Kd” value by setting is: under setting [3], 13.1 nM; under setting [4], 12.6 nM.

For the sequence “GACUCGCGCACAGGAUAUCCACAGAGCGGACGUGGAGAAGGGUGACAUGAGGAUCACCCAUGUACGUGAGUCUAGAUCACUUCC”, the “apparent Kd” value is, setting by setting: under setting [1], 52.4 nM; under setting [2], 31 nM.

As to “ACAUGAGGAUCACCCAUGUAGAAUGGAGAAGGUAGAUACUUGUGACUCUCCCAUGUACAUAGGACUGAGGAUAUUCUAAUAAUU”, the “apparent Kd” value amounted to 49.6 nM under setting [1] and 40.2 nM under setting [2].

Regarding “GAGACACAUGAGGAUCACCCAUGUGAGGAUAUCCGAAGGACCAAAUUAAGAAUUAAAGGGAGAAGGCACAUAAA”, the “apparent Kd” value reads like this: under setting [3], 27 nM; under setting [4], 25.9 nM.

Take “GGAGCAUACAUUAACAUGAGGAUCACCCAUGUCAAAAGACAUGAGGAUAUGGAUCCGAAAAGGAUCCAGAAGGCAUGGUGCUCC”: the “apparent Kd” value is, setting by setting: under setting [1], 173 nM; under setting [2], 11.5 nM.

On to “GCGUCAGAAUUAAUUGUGACAGGCAGAAGGCUAUAUCUUAUGUCAGACAUGAGGAUCACCCAUGUAGAGGAUAUGCAGUUACAC”, for which the “apparent Kd” value reads like this: under setting [3], 10.6 nM; under setting [4], 17.9 nM.

In the case of “GCACCUUUAUUUGAACCGAUACGAACAUGAGGAUCACCCAUGUAGGAUAUGCUAAAAGUUGUGUUGCAGAAGGACAUUUAGUGC”, the “apparent Kd” value is 9.36 nM under setting [3] and 8.98 nM under setting [4].

For the sequence “GUGAAGUGAGGAUAUACGAGAGAGGCUGAACCGGACGAGAAGUAGAAGGCACAUGAGGAUCACCCAUGUAAGGA”, the “apparent Kd” value came to 33 nM under setting [3] and 32.1 nM under setting [4].

As for “UUCCUCGUUGUGAGGAUAUCGUCCGGGUUUUGUUACGAGAAGGCACAUGAGGAUCACCCAUGUUACUUGAUGUU”, the “apparent Kd” value stood at 19 nM under setting [3] and 64 nM under setting [4].

“CGCUGGAACACAGGAUAUCGCACAUGCCUGAUCCAGUUAAUAUCACAUGAGGAUCACCCAUGUGGUGAGAAGGGUGUCAAGUUU”: the “apparent Kd” value by setting is: under setting [3], 27.1 nM; under setting [4], 47.2 nM.
